# Test results: ChEMBL document CHEMBL3526048, “In vitro metabolism of rivoglitazone, a novel peroxisome proliferator-activated receptor γ agonist, in rat, monkey, and human liver microsomes and freshly isolated hepatocytes” (Drug Metab Dispos, 2011)
# Columns and labels:
# [1] = Drug metabolism in human hepatocytes assessed as formation of 3-(4-((6-methoxy-1-methyl-1H-benzo[d]imidazol-2-yl)methoxy)phenyl)-2-(methylsulfinyl)propanamide at 30 uM after 3 hrs by radio-HPLC/LC-MS/MS analysis in presence of NADPH-generating system/SAM; type: ADME, cell-based, Hepatocyte
# [2] = Drug metabolism in rat hepatocytes assessed as formation of 3-(4-((6-methoxy-1-methyl-1H-benzo[d]imidazol-2-yl)methoxy)phenyl)-2-(methylthio)propanoic acid at 30 uM after 3 hrs by radio-HPLC/LC-MS/MS analysis in presence of NADPH-generating system/SAM and UDPGA/SAM; type: ADME, cell-based, Hepatocyte
# [3] = Drug metabolism in rat hepatocytes assessed as formation of 2-amino-3-((1-carboxy-2-(4-((6-methoxy-1-methyl-1H-benzo[d]imidazol-2-yl)methoxy)phenyl)ethyl)disulfanyl)propanoic acid at 30 uM after 3 hrs by radio-HPLC/LC-MS/MS analysis; type: ADME, cell-based, Hepatocyte
# [4] = molecular target: T1, Cytochrome P450 2C8 (Homo sapiens, UniProt P10632); experiment: (§1) Activity of human CYP2C8 expressed in microsomes isolated from baculovirus infected insect cell assessed as enzyme-mediated 3-(4-((6-methoxy-1-methyl-1H-benzo[d]imidazol-2-yl)methoxy)phenyl)-2-(methylsulfinyl)propanamide formation at 20 uM after 2 hrs by radio-HPLC/LC-MS/MS analysis in presence of NADPH-generating system/SAM; type: ADME
# T1 sequence (P10632 whole entry): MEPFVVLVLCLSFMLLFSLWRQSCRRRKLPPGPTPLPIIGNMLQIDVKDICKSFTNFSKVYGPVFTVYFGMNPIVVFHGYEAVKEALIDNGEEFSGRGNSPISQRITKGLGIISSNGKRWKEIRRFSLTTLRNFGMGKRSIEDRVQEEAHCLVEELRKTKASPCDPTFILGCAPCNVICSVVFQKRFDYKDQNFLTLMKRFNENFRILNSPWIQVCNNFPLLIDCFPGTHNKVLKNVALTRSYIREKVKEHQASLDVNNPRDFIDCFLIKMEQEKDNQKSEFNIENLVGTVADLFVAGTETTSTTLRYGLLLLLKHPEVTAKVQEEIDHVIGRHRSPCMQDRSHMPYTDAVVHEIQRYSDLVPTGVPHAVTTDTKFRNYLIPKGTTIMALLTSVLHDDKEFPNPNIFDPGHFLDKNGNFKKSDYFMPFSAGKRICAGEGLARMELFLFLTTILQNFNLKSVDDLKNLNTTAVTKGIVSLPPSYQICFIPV
# [5] = molecular target: Cytochrome P450 3A4 (Homo sapiens, UniProt P08684); experiment: as §1, with “CYP3A4” for “CYP2C8”; type: ADME
# Cytochrome P450 3A4, sequence (P08684 whole entry): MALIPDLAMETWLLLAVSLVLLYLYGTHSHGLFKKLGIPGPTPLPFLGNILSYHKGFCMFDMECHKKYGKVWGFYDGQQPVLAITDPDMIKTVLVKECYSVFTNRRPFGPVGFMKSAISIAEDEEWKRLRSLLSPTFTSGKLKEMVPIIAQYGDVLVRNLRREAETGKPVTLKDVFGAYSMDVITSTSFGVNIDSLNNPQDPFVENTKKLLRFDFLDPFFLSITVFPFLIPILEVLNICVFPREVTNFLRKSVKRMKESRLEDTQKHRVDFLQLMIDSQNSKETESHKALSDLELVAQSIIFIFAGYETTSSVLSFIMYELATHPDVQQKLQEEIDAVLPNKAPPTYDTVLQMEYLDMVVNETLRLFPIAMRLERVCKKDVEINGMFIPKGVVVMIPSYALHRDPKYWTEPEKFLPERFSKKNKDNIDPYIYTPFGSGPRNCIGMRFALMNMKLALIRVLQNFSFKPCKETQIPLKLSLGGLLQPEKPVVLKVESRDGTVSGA
# [6] = tested on: Liver microsome; experiment: Drug metabolism in Sprague-Dawley rat liver microsomes assessed as formation of 5-(4-((6-methoxy-1H-benzo[d]imidazol-2-yl)methoxy)benzyl)thiazolidine-2,4-dione at 20 uM after 2 hrs by radio-HPLC/LC-MS/MS analysis in presence of NADPH-generating system and NADPH-generating system/SAM; type: ADME
# [7] = tested on: Liver microsome; experiment: Drug metabolism in Sprague-Dawley rat liver microsomes assessed as formation of 5-hydroxy-5-(4-((6-methoxy-1-methyl-1H-benzo[d]imidazol-2-yl)methoxy)benzyl)thiazolidine-2,4-dione at 20 uM after 2 hrs by radio-HPLC/LC-MS/MS analysis in presence of NADPH-generating system and NADPH-generating system/SAM; type: ADME
# [8] = molecular target: Cytochrome P450 2C9 (Homo sapiens, UniProt P11712); experiment: Activity of human CYP2C9 expressed in microsomes isolated from baculovirus infected insect cell assessed as enzyme-mediated (2S,3S,4S,5R,6R)-6-((1-carboxy-2-(4-((6-methoxy-1-methyl-1H-benzo[d]imidazol-2-yl)methoxy)phenyl)ethylthio)carbonylamino)-3,4,5-trihydroxytetrahydro-2H-pyran-2-carboxylic acid formation at 20 uM after 2 hrs by radio-HPLC/LC-MS/MS analysis in presence of NADPH-generating system/SAM; type: ADME
# Cytochrome P450 2C9, sequence (P11712 whole entry): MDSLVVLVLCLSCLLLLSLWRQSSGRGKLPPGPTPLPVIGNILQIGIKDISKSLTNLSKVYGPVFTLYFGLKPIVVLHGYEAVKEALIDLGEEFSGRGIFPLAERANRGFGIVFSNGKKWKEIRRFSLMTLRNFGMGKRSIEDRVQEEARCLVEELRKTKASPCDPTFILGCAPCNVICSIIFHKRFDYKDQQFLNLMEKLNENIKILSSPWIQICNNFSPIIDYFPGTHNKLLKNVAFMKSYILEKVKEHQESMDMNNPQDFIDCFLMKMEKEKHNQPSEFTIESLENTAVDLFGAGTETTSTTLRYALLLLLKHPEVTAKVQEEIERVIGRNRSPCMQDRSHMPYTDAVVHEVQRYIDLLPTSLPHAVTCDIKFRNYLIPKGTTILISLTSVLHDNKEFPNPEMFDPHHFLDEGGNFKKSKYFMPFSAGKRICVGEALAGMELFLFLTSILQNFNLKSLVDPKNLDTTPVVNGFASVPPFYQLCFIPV
# [9] = molecular target: T2, UDP-glucuronosyltransferase 1A3 (Homo sapiens, UniProt P35503); experiment: Activity of human UGT1A3 expressed in microsomes isolated from baculovirus infected insect cell assessed as enzyme-mediated 2-amino-3-((1-carboxy-2-(4-((6-methoxy-1-methyl-1H-benzo[d]imidazol-2-yl)methoxy)phenyl)ethyl)disulfanyl)propanoic acid formation at 20 uM after 4 hrs by radio-HPLC/LC-MS/MS analysis in presence of UDPGA and UDPGA/SAM; type: ADME
# T2 sequence (P35503 whole entry): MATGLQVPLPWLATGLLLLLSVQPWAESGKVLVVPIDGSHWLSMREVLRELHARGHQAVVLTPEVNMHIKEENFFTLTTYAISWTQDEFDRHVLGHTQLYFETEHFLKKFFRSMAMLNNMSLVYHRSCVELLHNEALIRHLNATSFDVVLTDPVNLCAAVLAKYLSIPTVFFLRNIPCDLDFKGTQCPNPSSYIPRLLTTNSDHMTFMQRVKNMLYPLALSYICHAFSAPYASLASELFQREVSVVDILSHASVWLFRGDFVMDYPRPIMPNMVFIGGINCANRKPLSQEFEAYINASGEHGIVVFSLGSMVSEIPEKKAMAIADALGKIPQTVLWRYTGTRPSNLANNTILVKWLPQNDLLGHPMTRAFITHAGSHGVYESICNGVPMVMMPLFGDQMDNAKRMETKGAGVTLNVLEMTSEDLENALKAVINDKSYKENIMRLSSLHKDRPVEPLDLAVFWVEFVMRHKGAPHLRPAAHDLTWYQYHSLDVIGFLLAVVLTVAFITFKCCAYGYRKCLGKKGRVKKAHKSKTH
# How it was run: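 Alamethicin (50 μg/mg protein, 15 min on ice) pretreated expressed human UGT microsomes (1 mg/ml protein) from baculovirus-infected insect cells. Incubation with [¹⁴C]rivoglitazone (20 μM) in 100 mM Tris-HCl (pH 7.5) with 10 mM MgCl₂, started by 5 mM UDPGA, 4 h at 37°C with shaking. UGT insect-cell control supersomes were run alongside. Acetonitrile stop, concentrated supernatant analysed by radio-HPLC, LC-MS and LC-MS/MS.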
# [10] = molecular target: Cytochrome P450 2D6 (Homo sapiens, UniProt P10635); experiment: Activity of human CYP2D6 expressed in microsomes isolated from baculovirus infected insect cell assessed as enzyme-mediated 2-hydroxy-3-(4-((6-methoxy-1-methyl-1H-benzo[d]imidazol-2-yl)methoxy)phenyl)propanamide formation at 20 uM after 2 hrs by radio-HPLC/LC-MS/MS analysis in presence of NADPH-generating system and NADPH-generating system/SAM; type: ADME
# Cytochrome P450 2D6, sequence (P10635 whole entry): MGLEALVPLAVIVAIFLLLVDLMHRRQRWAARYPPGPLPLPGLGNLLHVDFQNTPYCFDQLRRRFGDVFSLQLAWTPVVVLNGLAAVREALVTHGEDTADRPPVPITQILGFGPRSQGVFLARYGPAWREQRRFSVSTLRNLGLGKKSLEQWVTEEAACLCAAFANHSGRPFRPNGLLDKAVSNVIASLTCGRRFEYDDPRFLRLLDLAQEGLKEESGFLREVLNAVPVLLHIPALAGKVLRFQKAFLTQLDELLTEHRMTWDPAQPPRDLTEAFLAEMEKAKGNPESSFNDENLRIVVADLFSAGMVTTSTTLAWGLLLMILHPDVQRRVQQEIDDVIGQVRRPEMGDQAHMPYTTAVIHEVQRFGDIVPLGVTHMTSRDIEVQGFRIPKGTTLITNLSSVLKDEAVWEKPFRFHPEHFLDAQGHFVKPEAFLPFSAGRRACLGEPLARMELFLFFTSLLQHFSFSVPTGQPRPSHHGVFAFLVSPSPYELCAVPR
# [11] = Drug metabolism in monkey hepatocytes assessed as formation of 2-((4-((2,4-dioxothiazolidin-5-yl)methyl)phenoxy)methyl)-1-methyl-1H-benzo[d]imidazol-6-yl hydrogen sulfate at 30 uM after 3 hrs by radio-HPLC/LC-MS/MS analysis; conditions: cynomolgus monkey
# [12] = Drug metabolism in monkey hepatocytes assessed as formation of 5-(4-((6-hydroxy-1-methyl-1H-benzo[d]imidazol-2-yl)methoxy)benzyl)thiazolidine-2,4-dione at 30 uM after 3 hrs by radio-HPLC/LC-MS/MS analysis in presence of NADPH-generating system and NADPH-generating system/SAM; conditions: cynomolgus monkey
smiles,measurement,setting,value
COc1ccc2nc(COc3ccc(C[14CH]4SC(=O)NC4=O)cc3)n(C)c2c1.Cl (racemic),Drug metabolism,[1],metabolite_detected
same,Drug metabolism,[2],metabolite_not_detected
same,Drug metabolism,[3],metabolite_not_detected
same,Drug metabolism,[4],metabolite_not_detected
same,Drug metabolism,[5],metabolite_not_detected
same,Drug metabolism,[6],metabolite_detected
same,Drug metabolism,[7],metabolite_detected
same,Drug metabolism,[8],metabolite_not_detected
same,Drug metabolism,[9],metabolite_not_detected
same,Drug metabolism,[10],metabolite_detected
same,Drug metabolism,[11],metabolite_detected
same,Drug metabolism,[12],metabolite_detected
